Experiment [1] has as its system CD8-positive T cell. The experiment is described as follows: Induction of mouse ovalbumin specific CD8-positive T cell activation assessed as increase in IFN-gamma expression at 1 uM preincubated for 18 hrs with mouse BDMC cells in presence of ovalbumin followed by washout and further coincubated […] and measured after 72 hrs. In kind it is functional, cell-based. The gist of the method:
(§1)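 Supernatants taken after the 72 h coculture of washed BMDCs (18 h pretreatment with 1 μM compound, LPS 1 μg/mL or vehicle, plus OVA 50 μg/mL) with OT-II CD4+ or OT-I CD8+ T cells. Cytokines measured by mouse Th1/Th2/Th17 cytometric bead array. Duplicates of two independent experiments, mean ± SEM.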

The nature of experiment [2]: Induction of activation of human CD56+ CD3- NK cells co-cultured with human PBMC cells assessed as increase in CD107a expression at 1 uM incubated for 24 hrs by flow cytometry analysis (reference value: 1.5%). In kind it is functional, Natural killer cell.
The test system of experiment [3] is PBMC. As to the kind of experiment: Upregulation of IL-17F gene transcription in human PBMC cells at 1 uM incubated for 18 hrs by KEGG analysis. In kind it is functional, cell-based. The gist of the method:
(§2)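 PBMCs from three donors (2 × 10^6 cells/mL) exposed to 1 μM compound or 0.1% DMSO for 18 h at 37 °C. mRNA isolated, amplified, sequenced. DESeq2 differential expression, FDR <0.05 and fold change >2 or <0.5 versus vehicle; gene lists used for Metascape/KEGG enrichment.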

Experiment [4] concerns PBMC. As to the kind of experiment: Upregulation of CXCL11 gene transcription in human PBMC cells at 1 uM incubated for 18 hrs by KEGG analysis. In kind it is functional, cell-based. The gist of the method: as §2
Experiment [5] is described as follows: Induction of mouse ovalbumin specific CD8-positive T cell activation assessed as increase in CD25 expression at 1 uM preincubated for 18 hrs with mouse BDMC cells in presence of ovalbumin followed by washout and further coincubated […] and measured after 72 hrs by flow cytometry analysis (reference value: 12.6%). In kind it is functional. The gist of the method: (§3)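 C57BL/6 BMDCs (GM-CSF 7 days, >90% CD11c+) pulsed 18 h with 1 μM compound, LPS 1 μg/mL or 0.1% DMSO plus OVA 50 μg/mL, washed. 1 × 10^4 BMDCs cocultured 72 h with 5 × 10^4 CFSE-labelled OT-II CD4+ or OT-I CD8+ T cells. Flow: live Thy1.2+ CD4+ or CD8+ cells scored as CD25+ CFSElow. Duplicates of two experiments.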

In experiment [6] the test system is PBMC. As to the kind of experiment: Upregulation of CXCL10 gene transcription in human PBMC cells at 1 uM incubated for 18 hrs by KEGG analysis. It is filed as functional, cell-based. A digest of the protocol: as §2
The subject of experiment [7] is PBMC. As to the kind of experiment: Upregulation of IL-26 gene transcription in human PBMC cells at 1 uM incubated for 18 hrs by KEGG analysis. It is filed as functional, cell-based. A digest of the protocol:
as §2

In experiment [8] the test system is PBMC. The experiment is described as follows: Immunostimulatory activity in human PBMC cells assessed as increase in IL-8 production at 1 uM incubated for 18 hrs by flow cytometry analysis. In kind it is functional, cell-based. A digest of the protocol: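 PBMCs at 1 × 10^6 cells/mL treated with compound (1 μM), LPS (1 μg/mL) or 0.1% DMSO vehicle; cell-free supernatants collected after 18 h at 37 °C, 5% CO2. Cytokines quantified by human inflammatory cytokine bead array on flow cytometry with recombinant standard curves. Four independent experiments, mean ± SEM.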

The subject of a further experiment is Mus musculus. The experiment is described as follows: Immuno-adjuvant activity in NIH/OlaHsd mouse assessed as increase in ovalbumin specific IgG production in sera at 50 ug, sc administered on day 0 and as booster dose on day 21 and 28 measured 7 days post last dose by ELISA. Conditions: dose 50.0 µg, time 35.0 day. It is filed as functional, organism-based.

Experiment [9] concerns CD8-positive T cell. The experiment is described as follows: Induction of mouse ovalbumin specific CD8-positive T cell activation assessed as increase in IL-17A expression at 1 uM preincubated for 18 hrs with mouse BDMC cells in presence of ovalbumin followed by washout and further coincubated with CD4+ T cells and measured after 72 hrs. In kind it is functional, cell-based. The gist of the method: as §1

Experiment [10] concerns CD4+ve Th. As to the kind of experiment: Induction of mouse ovalbumin specific CD4+ T cell activation assessed as increase in IFN-gamma expression at 1 uM preincubated for 18 hrs with mouse BDMC cells in presence of ovalbumin followed by washout and further coincubated with CD4+ T cells and measured after 72 hrs. In kind it is functional, cell-based. A digest of the protocol:
as §1

For experiment [11], the system named is CD4+ve Th. As to the kind of experiment: Induction of mouse ovalbumin specific CD4+ T cell activation assessed as increase in IL-6 expression at 1 uM preincubated for 18 hrs with mouse BDMC cells in presence of ovalbumin followed by washout and further coincubated with CD4+ T cells and measured after 72 hrs. In kind it is functional, cell-based. A digest of the protocol: as §1

In experiment [12] the test system is CD4+ve Th. The experiment is described as follows: Induction of mouse ovalbumin specific CD4+ T cell activation assessed as increase in IL-17A expression at 1 uM preincubated for 18 hrs with mouse BDMC cells in presence of ovalbumin followed by washout and further coincubated with CD4+ T cells and measured after 72 hrs. It is filed as functional, cell-based. The gist of the method: as §1

In experiment [13] the test system is PBMC. The experiment is described as follows: Upregulation of IL12A gene transcription in human PBMC cells at 1 uM incubated for 18 hrs by KEGG analysis. It is filed as functional, cell-based. The gist of the method:
as §2

Experiment [14] is described as follows: Induction of mouse ovalbumin specific CD4+ T cell activation assessed as increase in CD25 expression at 1 uM preincubated for 18 hrs with mouse BDMC cells in presence of ovalbumin followed by washout and further coincubated with CD4+ T cells and measured after 72 hrs by flow cytometry analysis (reference value: 10.9%). It is filed as functional, CD4+ve Th. The gist of the method: as §3

Active and inactive are the calls of the source. The calls are words filed in the database; no cut-off is given here.

With `CCCCOc1nc(N)c2nc(O)n(Cc3ccc(C(=O)NCCOCCNC(=O)CC[C@@H](NC(=O)[C@@H](NC(=O)CNC(=O)/C=C/c4ccc(O)c(OC)c4)C(C)C)C(=O)OCC)cc3)c2n1`, the outcome in the experiment on CD8-positive T cell [1], with PBMC [3], in the experiment with PBMC [4], in the experiment on PBMC [6], with PBMC [7] and in the experiment with PBMC [8] was Active. Besides, the outcome with Mus musculus, in the experiment on CD8-positive T cell [9], in the experiment on CD4+ve Th [10], in the experiment on CD4+ve Th [11], in the experiment on CD4+ve Th [12] and in the experiment with PBMC [13] was Active. Moreover, the results for the Activity in experiment [2], in experiment [5] and in experiment [14] were 4.7%, 54.5% and 28.9%, respectively.
